One compound from ChEMBL document CHEMBL5230171, “Expanding the structure-activity relationships of alkynyl diphenylurea scaffold as promising antibacterial agents” (RSC Med Chem, 2023) can be followed below.

Values after ≈ are worked out from the molar mass of the structure shown. Active and inactive are the calls of the source.

For data set [1], the system named is Staphylococcus aureus. Nature of the data set: Antibacterial activity against methicillin resistant Staphylococcus aureus 123 assessed as inhibition of bacterial growth incubated for 18 to 20 hrs by CLSI protocol based broth microdilution method. The following applies: time 18-20 hrs. In kind it is functional. In outline: (§1)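 Broth microdilution against staphylococcal clinical isolates. Each strain was prepared as a 0.5 McFarland suspension and diluted in cation-adjusted Mueller Hinton broth to ~5 × 10^5 CFU mL−1. Serial dilutions of test agents in DMSO stock were incubated with the bacteria, and the MIC was recorded.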
In general terms: Broth dilution looks for growth in wells or tubes with falling amounts of substance.

Data set [2] concerns Staphylococcus aureus. Description: Antibacterial activity against vancomycin resistant Staphylococcus aureus 10 assessed as inhibition of bacterial growth incubated for 18 to 20 hrs by CLSI protocol based broth microdilution method. The data set is classed as functional. The following applies: time 18-20 hrs. A digest of the protocol:
as §1

For data set [3], the system named is Staphylococcus aureus. Nature of the data set: Antibacterial activity against vancomycin resistant Staphylococcus aureus 9 assessed as inhibition of bacterial growth incubated for 18 to 20 hrs by CLSI protocol based broth microdilution method. The data set is classed as functional. The following applies: time 18-20 hrs. In outline: as §1
For data set [4], the system named is Staphylococcus aureus. Description: Antibacterial activity against methicillin sensitive Staphylococcus aureus 6538 assessed as inhibition of bacterial growth incubated for 18 to 20 hrs by CLSI protocol based broth microdilution method. The following applies: time 18-20 hrs. In kind it is functional. In outline: as §1
In data set [5] the test system is Streptococcus pyogenes. Nature of the data set: Antibacterial activity against Streptococcus pyogenes MGAS 9882 assessed as inhibition of bacterial growth incubated for 18 to 20 hrs by CLSI protocol based broth microdilution method. The data set is classed as functional. The following applies: time 18-20 hrs. In outline: (§2)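 Streptococci were diluted from a 0.5 McFarland suspension in cation-adjusted Mueller Hinton broth with 5% lysed horse blood. They were incubated with serial dilutions of test agent in broth microdilution, and the MIC was recorded.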

Data set [6] deals with Streptococcus mutans. Description: Antibacterial activity against Streptococcus mutans 25175 assessed as inhibition of bacterial growth incubated for 18 to 20 hrs by CLSI protocol based broth microdilution method. In kind it is functional. The following applies: time 18-20 hrs. A digest of the protocol: as §2
Data set [7] deals with Enterococcus faecalis. Description: Antibacterial activity against Enterococcus faecalis 51299 assessed as inhibition of bacterial growth incubated for 18 to 20 hrs by CLSI protocol based broth microdilution method. In kind it is functional. The following applies: time 18-20 hrs. A digest of the protocol: (§3)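 Enterococci and L. monocytogenes were diluted from a 0.5 McFarland suspension in TSB. They were incubated with serial dilutions of test agent in broth microdilution, and the MIC was recorded.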

Data set [8] has as its system Enterococcus faecium. Nature of the data set: Antibacterial activity against Enterococcus faecium 700221 assessed as inhibition of bacterial growth incubated for 18 to 20 hrs by CLSI protocol based broth microdilution method. In kind it is functional. The following applies: time 18-20 hrs. In outline: as §3
Data set [9] relates to Listeria monocytogenes. Nature of the data set: Antibacterial activity against Listeria monocytogenes 19111 assessed as inhibition of bacterial growth incubated for 18 to 20 hrs by CLSI protocol based broth microdilution method. In kind it is functional. The following applies: time 18-20 hrs. In outline:
as §3

In data set [10] the test system is Staphylococcus aureus. Nature of the data set: Antibacterial activity against methicillin resistant Staphylococcus aureus 123 assessed as inhibition of bacterial growth at 0.5 ug/ml incubated for 18 to 20 hrs by CLSI protocol based broth microdilution method. In kind it is functional, organism-based. The following applies: dose 0.5 µg/ml, time 18-20 hrs.
Data set [11] relates to Staphylococcus aureus. Nature of the data set: Antibacterial activity against methicillin resistant Staphylococcus aureus 386 assessed as inhibition of bacterial growth at 0.5 ug/ml incubated for 18 to 20 hrs by CLSI protocol based broth microdilution method. The data set is classed as functional, organism-based. The following applies: dose 0.5 µg/ml, time 18-20 hrs.
The test system of data set [12] is Staphylococcus aureus. Nature of the data set: Antibacterial activity against vancomycin resistant Staphylococcus aureus 12 assessed as inhibition of bacterial growth at 0.5 ug/ml incubated for 18 to 20 hrs by CLSI protocol based broth microdilution method. To be noted: dose 0.5 µg/ml, time 18-20 hrs. In kind it is functional, organism-based.
The subject of data set [13] is Staphylococcus aureus. Nature of the data set: Antibacterial activity against vancomycin resistant Staphylococcus aureus 9 assessed as inhibition of bacterial growth at 0.5 ug/ml incubated for 18 to 20 hrs by CLSI protocol based broth microdilution method. The following applies: dose 0.5 µg/ml, time 18-20 hrs. In kind it is functional, organism-based.
Data set [14] concerns Staphylococcus aureus. Description: Antibacterial activity against methicillin sensitive Staphylococcus aureus 6538 assessed as inhibition of bacterial growth at 0.5 ug/ml incubated for 18 to 20 hrs by CLSI protocol based broth microdilution method. The data set is classed as functional, organism-based. The following applies: dose 0.5 µg/ml, time 18-20 hrs. A digest of the protocol:
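Staphylococcal and E. coli strains were diluted from a 0.5 McFarland suspension in cation-adjusted Mueller Hinton broth to ~5 × 10^5 CFU mL−1. They were incubated with serial dilutions of test agent in broth microdilution, and the MIC was recorded.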

Data set [15] concerns Vero. Nature of the data set: Cytotoxicity against African green monkey Vero cells assessed as reduction in cell viability at 64 ug/ml incubated for 24 hrs by MTS assay. In kind it is toxicity, cell-based. To be noted: chlorocebus sabaeus, dose 64 µg/ml. In outline: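 Vero or HaCaT cells were exposed to 32, 64 and 128 μg mL−1 compound in triplicate for 24 h at 37 °C, 5% CO2, with a DMSO control. MTS was then added for 4 h and OD490 read. Analysis used two-way ANOVA with Dunnett's post hoc test (p < 0.05).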
On the technique in general: Formazan colour is commonly taken as a measure of viable cells.

Data set [16] can be described thus: Hemolytic activity in rabbit erythrocytes at 16 ug/ml incubated for 30 mins by absorbance based assay. To be noted: at 16 µg/mL, read-out: Activity. In kind it is toxicity, cell-based, Oryctolagus cuniculus, Erythrocyte. A digest of the protocol: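 Rabbit erythrocytes were washed three times in PBS pH 7.4 and adjusted to A540 0.8. They were mixed 1:1 with compound (final 16, 32, 64 μg mL−1) for 30 min at 37 °C. After centrifugation at 13 000 × g for 5 min, supernatant A540 was read as % of 1% Triton X-100 complete hemolysis. PBS served as negative control. Each concentration was run twice.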

Data set [17] has as its system Staphylococcus aureus. Nature of the data set: Induction of drug resistance in methicillin resistant Staphylococcus aureus NRS384 USA300 assessed as change in MIC measured after 4 passages by broth microdilution method. The data set is classed as functional, organism-based. A digest of the protocol: (§4)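 Multi-step resistance in MRSA USA300 over 14 consecutive passages, with rifampicin as the control antibiotic. The MIC was determined by broth microdilution at each passage. Resistance was defined as a greater than four-fold rise over the initial MIC.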

Data set [18] has as its system Staphylococcus aureus. Nature of the data set: Induction of drug resistance in methicillin resistant Staphylococcus aureus NRS384 USA300 assessed as fold change in MIC measured from passage 5 to 14 by broth microdilution method. The data set is classed as functional. A digest of the protocol:
as §4

The test system of data set [19] is Staphylococcus aureus. Description: Post antibiotic effect against methicillin resistant Staphylococcus aureus NRS384 USA300 assessed as time required for 1 log10 increase in CFU at 5 times of MIC incubated for 2 hrs followed by replacement with drug free medium and measured after 18-24 hrs. In kind it is functional. A digest of the protocol:
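MRSA USA300 at ~10^6 CFU mL−1 was exposed for 2 h to 5× MIC of test agent, with vancomycin or DMSO as controls. Drug was removed by 1:1000 dilution in fresh TSB. Cultures were incubated at 37 °C with 180 rpm shaking and sampled hourly for 8 h, with viable counts on MSA read after 18–24 h. PAE = T − C, where T and C are the times for a 1 log10 rise in the test and control cultures.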

The subject of data set [20] is Staphylococcus aureus. Description: Antibacterial activity against methicillin resistant Staphylococcus aureus NRS384 USA300 infected in Balb/c mouse model of skin infection assessed as healing administered topically twice daily for three consecutive days from day 4 to 6 and measured 24 hrs post last dose. The following applies: route top, time 4.0 day. The data set is classed as functional, organism-based. A digest of the protocol: (§5)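 Mice were anesthetized with 2,2,2-tribromoethanol and injected subcutaneously with 100 μL containing 2 × 10^9 CFU MRSA USA300 in 0.5% HPMC in saline. Topical treatment used a petroleum jelly vehicle, with a fusidic acid positive control. Lesions were photographed 24 h after the last dose. A ~1.5 cm2 skin patch (homogenized in 1 mL saline) and the spleen (in 0.5 mL) were serially diluted and plated on MSA at 37 °C overnight for CFU.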

For data set [21], the system named is Staphylococcus aureus. Nature of the data set: Antibacterial activity against methicillin resistant Staphylococcus aureus NRS384 USA300 infected in Balb/c mouse model of skin infection assessed as reduction in bacterial burden in skin lesions administered topically twice daily for three consecutive days from day 4 to 6 and measured 24 hrs post last dose. In kind it is functional. To be noted: route top; time 4 day. In outline:
as §5

For data set [22], the system named is Staphylococcus aureus. Description: Antibacterial activity against methicillin resistant Staphylococcus aureus NRS384 USA300 infected in Balb/c mouse model of skin infection assessed as reduction in bacterial burden in spleen administered topically twice daily for three consecutive days from day 4 to 6 and measured 24 hrs post last dose. The data set is classed as functional. To be noted: route top; time 4 day. In outline: as §5

`C/C(=N\NC(=N)N)c1ccc(NC(=O)Nc2ccc(C#Cc3ccccc3)cc2)cc1`: the minimum inhibitory concentration (MIC) in [1], in data set [2], in data set [3], in data set [4], in [5] and in data set [6] was 0.5 µg/mL (≈ 1.22 µM) in each case. Further, the minimal inhibitory concentration (MIC) in data set [7], in [8] and in data set [9] was 0.5 µg/mL (≈ 1.22 µM) throughout. Further, the outcome in data set [10], in data set [11], in data set [12], in [13], in [14] and in data set [20] was Active. The Activity result is “Non-Toxic” in [15], 0.5 log10CFU/ml in data set [21] and >1 log10CFU/ml in data set [22]. Further, the hemolysis at 0.5 h, 16 ug/ml in data set [16] came out at 2%. For the same compound, the result in data set [17] was inactive. The “fold change (FC)” value in data set [18] is reported as 1. Moreover, in data set [19], the Time stood at 5 h.
